Assay outcomes (PubChem)
This is a sample that favours compounds with a hit; in the whole collection about 1.2% have one here.
core dimer inh = blocks dimerization of HCV core protein; 300,000 compounds, 0.33% hits; TR-FRET GST/Flag-core106 dimerization, 1536-well; AID 1899; inhibition, % at 5 µM;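 active = inhibition above the mean of all tested compounds plus 3 SD, set per screening campaign, cut at about 45% in these data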
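Material: GST/Flag-tagged HCV core106 proteins. Incubation: 4 h, 22.5 °C incubation. Read-out basis: inhibition (%) from 671 over 617 nm ratio. Measured by: TR-FRET, excitation 340 nm, emission 617 and 671 nm.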
ASAP1 inh = blocks human ASAP1-stimulated Arf1 GTP hydrolysis; inhibition, % at 16.5 µM; Q9ULH1; GDP FP detection; 360,000 compounds, 0.19% hits; in the data active = inhibition above about 25%
Target sequence (Q9ULH1 325-724 limits assumed): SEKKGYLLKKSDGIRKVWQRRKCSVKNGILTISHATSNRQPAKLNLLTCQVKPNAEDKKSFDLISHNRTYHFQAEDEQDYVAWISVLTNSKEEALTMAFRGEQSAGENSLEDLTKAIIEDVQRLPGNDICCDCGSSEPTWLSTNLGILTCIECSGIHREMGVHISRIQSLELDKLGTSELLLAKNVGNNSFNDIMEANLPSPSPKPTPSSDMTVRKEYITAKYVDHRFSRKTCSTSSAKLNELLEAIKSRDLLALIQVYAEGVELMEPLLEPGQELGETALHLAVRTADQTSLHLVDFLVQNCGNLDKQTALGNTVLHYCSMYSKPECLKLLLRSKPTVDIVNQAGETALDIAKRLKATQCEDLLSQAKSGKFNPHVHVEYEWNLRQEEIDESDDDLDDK
NPR1 activator = GC-A (human) enzyme activation. P16066. HEK293 GC-A cells, cGMP TR-FRET, EC30 ANP; 0% at EC30 ANP, 100% saturating ANP. activation, % at 10 µM. 370,000 compounds, 0.14% hits. AID 1671463; in the data active = activation above about 40%
CTSL1 counter = cathepsin L1 inhibition, PFM18AAP counter-screen. 300,000 compounds, 0.49% hits. recombinant F. hepatica cathepsin L1, Z-Leu-Arg-MCA fluorescence. inhibition, % at 5.96 µM;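 active = inhibition above the mean of all tested compounds plus 3 SD, set per screening campaign, cut at about 17% in these data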
GC-B act = GC-B (human) receptor activation | P20594 | HEK293-GC-B cells, CNP EC30, cGMP TR-FRET; 0% at EC30 CNP, 100% saturating CNP | 370,000 compounds, 0.11% hits | AID 1920062 | activation, % at 10 µM;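 active = activation at 10 µM reaching about 35% in either raw or pattern-adjusted values, limit read from the data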
ARFGAP1 inh = rat ARFGAP1 inhibition; Q62848; Arfgap1-stimulated ARF1 GTP hydrolysis, GDP FP detection; inhibition, % at 16.5 µM; 360,000 compounds, 0.26% hits;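 active = inhibition above a per-plate limit, mean inhibition of low control wells plus 3 SD, cut at about 25% in these data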
Target sequence (Q62848 1-136 limits assumed): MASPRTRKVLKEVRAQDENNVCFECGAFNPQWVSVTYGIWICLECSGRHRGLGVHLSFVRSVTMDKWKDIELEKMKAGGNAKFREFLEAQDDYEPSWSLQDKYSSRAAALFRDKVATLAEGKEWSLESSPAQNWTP
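system = rat Arfgap1 catalytic domain, aa 1-136 | technique = FP, GDP Alexa 633 tracer displaced from anti-GDP antibody, 620/688 nm | compound = one concentration, 16.5 µM, DMSO 1.26% | medium = HEPES-based buffer, pH 7.5 | timing = compound-enzyme preincubation 20 min, reaction 120 min, detection 60 min, 25 °C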
Each line names hits and unclear results; the compound was inactive in the other large screens.

COc1cc(-c2nc3cnccn3c2Nc2ccc3c(c2)OCCO3)ccc1O	none
COc1cc(C(=O)ON=C2C3CC4CC(C3)CC2C4)cc(OC)c1OC	CTSL1 counter 35.6
COc1ccccc1NC(=S)NC1CCC(CC2CCC(NC(=S)Nc3ccccc3OC)CC2)CC1 (stereo not given)	core dimer inh 47.6
COc1cc(C2C(C#N)=C(N)Oc3cc(C)oc(=O)c32)cc2c1OCO2 (stereo not given)	core dimer inh 65.3
COc1ccccc1NC(=O)N(C)C[C@@H]1OCc2cnnn2CCCC(=O)N([C@H](C)CO)C[C@@H]1C	none (no result: core dimer inh, CTSL1 counter)
C=CCn1c(-c2ccc(OC)cc2)nc2ccccc21	none
Cc1nnc(N2C(=O)C(=O)/C(=C(/O)c3ccc4c(c3)OCCO4)C2c2cccc([N+](=O)[O-])c2)s1 (stereo not given)	none (no result: core dimer inh, CTSL1 counter)
Cc1ccc2c(CC(=O)OC3CCOC3=O)coc2c1 (stereo not given)	NPR1 activator 43.0
O=C(Nc1cccc(N=Cc2cc(Cl)cc(Br)c2O)c1)c1ccco1	CTSL1 counter 18.2
Cc1cccc(N2CC(O)(c3cccs3)[N+]3=C2CCCC3)c1C (stereo not given)	none
O=C(CSc1ccc2nnc(-c3ccccn3)n2n1)Nc1ccc(F)cc1	CTSL1 counter 50.4
O=C(Nc1ccccc1C(F)(F)F)c1ccc2nccnc2c1	none
COc1ccccc1N1CCN(Cc2cc(=O)n3ccsc3n2)CC1	none
COc1ccc(C2(C(=O)Nc3nncs3)CCCC2)cc1	none
CCOC(=O)c1c(C)n(CCOc2ccccc2)c2ccc(O)cc12	NPR1 activator 56.5
NC(=O)c1c(NC(=O)COC(=O)CSc2nnc(-c3ccc(Cl)cc3)o2)sc2c1CCC2	NPR1 activator 50.9
CCCCN(CC)CCCNC(=O)c1cc2c(=O)[nH]c3ccccc3c2s1	none
Nc1nc(-c2c[nH]c3ccccc23)cs1	none
COc1cc(/C=C/[N+](=O)[O-])ccc1OC(=O)c1cc2ccccc2oc1=O	core dimer inh 69.6
CC(C)(C)NC(=O)CSc1nnc(NC(=O)c2ccccc2Cl)s1	none
O=C(COC(=O)c1c2c(nc3ccccc13)/C(=C/c1ccco1)CC2)NC1CCCC1	none (no result: core dimer inh, CTSL1 counter)
COc1ccccc1CNC(=O)CCS(=O)(=O)c1ccc(Cl)cc1	CTSL1 counter 28.6
COc1ccc(NC(=O)c2cc(-c3cc(Cl)ccc3OC)n[nH]2)c(C)c1	NPR1 activator 74.7, GC-B act 87.8 (no result: core dimer inh, CTSL1 counter)
CCOc1ccc(C2C(C#N)=C(N)SC(N)=C2C#N)cc1OC	core dimer inh 57 (no result: ASAP1 inh, NPR1 activator, GC-B act, ARFGAP1 inh)
CC(=O)N1CCN=C1SCc1ccccc1	none
COc1cc(C)ccc1OCC(=O)NCC1CCCO1 (stereo not given)	none (no result: core dimer inh, CTSL1 counter)
O=C(NCc1ccccc1)C1=C[C@@H](c2ccccc2)C[C@@H](OCc2ccc(CO)cc2)O1	none
CC(=O)Nc1ccc(C(=O)N/N=C/c2cccnc2)cc1	none
COc1cc(Cl)nn(-c2ccccc2)c1=O	none
Cc1cc(=O)n2nc(N3CCCC3C(=O)NCc3ccccn3)sc2n1 (stereo not given)	none
CC(C)C[C@H](NC(=O)OC(C)(C)C)C(=O)N[C@@H](CO)[C@H](O)[C@@H]1C[C@@H]1C(=O)NC1CCCCC1	CTSL1 counter 33
Cn1c(=O)n(Cc2ccccc2)c(=O)c2c1nc1n2CCCN1CCc1ccccc1	GC-B act 43
CC(C(=O)N1CCN(Cc2ccc3c(c2)OCO3)CC1)c1ccc([N+](=O)[O-])cc1 (stereo not given)	CTSL1 counter 18.0
O=C(CC(c1ccc(F)cc1)c1ccco1)N1CCOCC1 (stereo not given)	none
C#CCOc1ccc(/C=C2\SC(=S)N(Cc3cccnc3)C2=O)cc1	none
CCCN1CCc2c(sc(NC(=O)CCS(=O)(=O)c3ccccc3)c2C(=O)OC)C1	CTSL1 counter 27
c1ccc2c(c1)c1c3n2CCNC3CCC1 (stereo not given)	none
CC(=O)N1CCc2c(sc(NC(=O)c3cccc(N4C(=O)CCC4=O)c3)c2C(N)=O)C1	CTSL1 counter 25.2
C#Cc1ccc([C@@H]2C=C(C(=O)NCc3ccccc3)O[C@H](OCCCCO)C2)cc1	core dimer inh 52
Cc1cc(C)c(N(C(=O)c2csnn2)C(C(=O)NC2CCCC2)c2ccncc2)c(C)c1 (stereo not given)	none
Cc1ccc(OCCOCCN2CCN(C)CC2)c([N+](=O)[O-])c1	CTSL1 counter 18
Cc1cc(C2=NNC(=NC3CC3)SC2)c(C)n1-c1ccccc1F	none
CCN(Cc1ccccc1)Cc1c(C)[nH]c2c(C)c(C)ccc2c1=O	CTSL1 counter 47.5
COc1ccc(CN2[C@@H](CC(C)=O)c3cc(C(F)(F)F)ccc3S2(=O)=O)cc1	CTSL1 counter 16.9
Cc1coc2c1C(=O)C(=O)c1c-2ccc2c1CCCC2(C)C	none
COc1c2c(c(C)c3c1C(=O)OC3)O[C@@]1(C)CC[C@@]3(O)C(C)(C)OC(=O)CC[C@]3(C)[C@H]1C2	CTSL1 counter 25.3
Cc1ccnc(N=Cc2nc(-c3ccccc3Br)oc2O)c1	CTSL1 counter 67
CCCCC(=O)NC(=S)Nc1cccc(NC(=O)c2ccco2)c1	none
CCn1c(COc2ccccc2)nnc1SCC(=O)CC(=O)Nc1ccccc1OC	none
CC1=C(C(=O)N(C)C)CC(CC(=O)NCCN2CCOCC2)C(=O)N1CCCN1CCCC1=O (stereo not given)	none (no result: core dimer inh, CTSL1 counter)
Cc1ccc(C2=NN3C(=O)c4ccccc4C3C2)cc1 (stereo not given)	none
CCOC(=O)c1ccc(NC(=O)Cn2ncc(Cl)c(Cl)c2=O)cc1	NPR1 activator 60.7
O=C(COC(=O)c1cc(=O)c2ccccc2o1)Nc1cc(Cl)ccc1Cl	none (no result: core dimer inh, CTSL1 counter)
COc1ccc(S(=O)(=O)Nc2ccccc2C(=O)NC(C)(C)C)cc1OC	none
O=C(CCl)Nc1c(C(=O)Nc2ccc3c(c2)OCCO3)oc2ccccc12	CTSL1 counter 58.2
O=C(CSc1nnc(-c2cccc(F)c2)o1)N1CCOCC1	none
Clc1ccc(-c2nc(-c3ccncc3)no2)c(Cl)c1	NPR1 activator 46.1
Cc1c(NC(=O)CSCc2ccc(Cl)cc2Cl)cccc1C(=O)O	CTSL1 counter 18.9
CCOc1ccc(/C=N/NC(=O)c2cc(-c3ccco3)nc3ccccc23)cc1	none
O=C(COC(=O)c1ccc([N+](=O)[O-])s1)NCc1ccccc1	CTSL1 counter 57.3
